According to ChEMBL document CHEMBL4387752, “Identification of substituted benzothiazole sulfones as potent and selective inhibitors of endothelial lipase” (Bioorg Med Chem Lett, 2019):

Key:
[1] = molecular target: T1, Endothelial lipase (Homo sapiens, UniProt Q9Y5X9); assay: Inhibition of human endothelial lipase derived from human HT1080 cell conditioned media using PED-A1 as substrate incubated for 20 mins and measured every 20 secs for 10 mins by FRET assay
T1 sequence (Q9Y5X9 whole entry): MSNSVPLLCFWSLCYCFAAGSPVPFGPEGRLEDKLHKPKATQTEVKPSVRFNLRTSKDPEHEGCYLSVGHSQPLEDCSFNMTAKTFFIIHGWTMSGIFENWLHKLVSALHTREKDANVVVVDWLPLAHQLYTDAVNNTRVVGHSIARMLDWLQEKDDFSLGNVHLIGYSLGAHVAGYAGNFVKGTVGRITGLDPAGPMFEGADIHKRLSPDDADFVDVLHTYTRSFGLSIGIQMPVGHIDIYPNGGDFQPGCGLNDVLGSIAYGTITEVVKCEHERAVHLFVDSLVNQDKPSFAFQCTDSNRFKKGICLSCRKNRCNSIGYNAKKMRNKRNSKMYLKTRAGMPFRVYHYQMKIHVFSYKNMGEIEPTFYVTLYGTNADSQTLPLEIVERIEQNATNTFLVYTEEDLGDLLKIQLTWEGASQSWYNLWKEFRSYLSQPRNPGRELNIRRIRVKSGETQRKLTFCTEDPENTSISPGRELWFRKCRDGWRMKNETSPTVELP
Summary of the method: (§1)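 IC50s were calculated from mean inhibition values of duplicate determinations.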

[2] = molecular target: T2, Endothelial lipase (Mus musculus, UniProt Q9WVG5); assay: Inhibition of mouse endothelial lipase expressed in HEK293F cells using D31-POPC-HDL as substrate incubated for 2 hrs in presence of mouse plasma by LC/MS analysis
T2 sequence (Q9WVG5 whole entry): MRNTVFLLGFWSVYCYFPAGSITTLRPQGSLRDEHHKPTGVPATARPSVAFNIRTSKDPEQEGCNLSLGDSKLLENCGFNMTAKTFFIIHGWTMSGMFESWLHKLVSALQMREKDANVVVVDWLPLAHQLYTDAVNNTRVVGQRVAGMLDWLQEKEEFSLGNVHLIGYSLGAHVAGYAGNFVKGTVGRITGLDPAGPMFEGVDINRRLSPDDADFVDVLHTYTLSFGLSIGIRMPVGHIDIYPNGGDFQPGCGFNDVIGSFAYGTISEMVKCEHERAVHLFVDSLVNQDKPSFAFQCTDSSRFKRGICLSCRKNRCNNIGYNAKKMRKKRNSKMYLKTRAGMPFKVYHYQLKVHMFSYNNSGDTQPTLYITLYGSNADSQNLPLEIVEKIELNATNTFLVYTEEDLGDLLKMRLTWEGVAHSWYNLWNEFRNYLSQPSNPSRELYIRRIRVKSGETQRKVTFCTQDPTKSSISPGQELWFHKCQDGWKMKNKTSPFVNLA
Summary of the method: (§2)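 IC50 values were derived from the means of duplicate inhibition measurements.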

[3] = Cmax in Balb/c mouse at 10 mg/kg, po; assay type: ADME, organism-based; parameters: dose 10 mg/kg, route oral; settings: in vivo
Summary of the method: (§3)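 Oral PK in fasted male balb/c mice. Dosing vehicle was ethanol/PEG 400/water (10:60:30).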

[4] = Plasma concentration in Balb/c mouse at 10 mg/kg, po measured after 7 hrs; assay type: ADME, organism-based; summary of the method: as §3
[5] = Plasma concentration in Balb/c mouse at 10 mg/kg, po measured after 24 hrs; assay type: ADME, organism-based; summary of the method: as §3
[6] = Tmax in Balb/c mouse at 10 mg/kg, po; assay type: ADME, organism-based; settings: in vivo; summary of the method: as §3
[7] = Total AUC in Balb/c mouse at 10 mg/kg, po measured after 24 hrs; assay type: ADME, organism-based; parameters: dose 10 mg/kg, time AUCmax, route oral; settings: in vivo; summary of the method: as §3
[8] = Metabolic stability in Balb/c mouse liver microsomes assessed as parent compound remaining at 0.5 uM measured after 10 mins; assay type: ADME, Microsome; settings: read-out: Stability
Summary of the method: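 Test compound at 0.5 μM was incubated for 10 min with mouse liver microsomes. The read-out is the percentage of parent remaining.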

[9] = molecular target: T3, Hepatic triacylglycerol lipase (Homo sapiens, UniProt P11150); assay: Inhibition of human hepatic lipase expressed in African green monkey COS7 cells using PED-A1 as substrate incubated for 20 mins and measured every 20 secs for 10 mins by FRET assay; assay type: cell-based; summary of the method: as §1
T3 sequence (P11150 whole entry): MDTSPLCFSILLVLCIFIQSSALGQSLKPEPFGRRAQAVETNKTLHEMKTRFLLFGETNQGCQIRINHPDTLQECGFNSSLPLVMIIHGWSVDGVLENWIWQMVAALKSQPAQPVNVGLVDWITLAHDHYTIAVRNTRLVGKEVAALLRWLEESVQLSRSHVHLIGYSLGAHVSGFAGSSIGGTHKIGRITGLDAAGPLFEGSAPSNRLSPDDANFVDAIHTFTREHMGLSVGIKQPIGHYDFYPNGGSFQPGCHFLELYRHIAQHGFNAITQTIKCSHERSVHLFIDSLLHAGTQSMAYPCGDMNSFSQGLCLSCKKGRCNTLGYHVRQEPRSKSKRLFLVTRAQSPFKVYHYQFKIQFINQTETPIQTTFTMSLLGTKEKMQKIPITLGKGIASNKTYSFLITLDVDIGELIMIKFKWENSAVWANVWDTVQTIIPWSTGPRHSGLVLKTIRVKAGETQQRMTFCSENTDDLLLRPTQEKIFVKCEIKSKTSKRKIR

[10] = Permeability of compound at pH 5.5 by PAMPA; assay type: ADME; settings: read-out: permeability
Summary of the method: (§4)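 Permeability was measured by parallel artificial membrane permeability assay (PAMPA) at pH 5.5 and pH 7.4. Values are reported in nm/s.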

[11] = Permeability of compound at pH 7.4 by PAMPA; assay type: ADME; settings: read-out: permeability; summary of the method: as §4
[12] = species on record: Homo sapiens; assay: Selectivity index, ratio of IC50 for inhibition of human hepatic lipase expressed in African green monkey COS7 cells to IC50 for inhibition of human endothelial lipase derived from human HT1080 cell conditioned media; assay type: cell-based
[13] = molecular target: T1, Endothelial lipase; assay: Inhibition of human endothelial lipase using D31-POPC-HDL as substrate incubated for 2 hrs in presence of human serum by LC/MS analysis; summary of the method: as §2

Row | Structure (SMILES) | IC50 [1] [nM] | IC50 [2] [nM] | Cmax [3] [nM] | concentration at 7 h [4] [nM] | concentration at 24 h [5] [nM] | Tmax [6] [h] | AUC at 24 h [7] [µM·h] | remaining at 10 min, 0.5 µM [8] [%] | IC50 [9] [nM] | Papp [10] [×10⁻⁶ cm/s] | Papp [11] [×10⁻⁶ cm/s] | IC50 [13] [nM] | Ratio IC50 [12]
1 | CS(=O)(=O)C(C(=O)NCCS(N)(=O)=O)c1nc2ccc(-c3cnn(CCN4CCOCC4)c3)cc2s1 (configuration not stated) | 10 | 190 | 15 | 4 | 1 | 3 | 0.1 | 74 |  |  |  |  | 
2 | CS(=O)(=O)C(C(=O)NCC(=O)NC1CC1)c1nc2ccc(-c3ccc(F)nc3)cc2s1 (configuration not stated) |  | 290 |  |  |  |  |  |  | 130 | 25.2 | 38.9 | 7 | 2.8
3 | CS(=O)(=O)C(C(=O)NCCS(N)(=O)=O)c1nc2ccc(-c3ccc(F)nc3)cc2s1 (configuration not stated) | 5 | 200 | 30 | 1 |  |  | 0.05 | 96 | 4400 | 1.7 | 7.8 |  | 

The next lines start with results.

Row | IC50 [1] [nM] | IC50 [2] [nM] | Cmax [3] [nM] | concentration at 7 h [4] [nM] | concentration at 24 h [5] [nM] | Tmax [6] [h] | AUC at 24 h [7] [µM·h] | remaining at 10 min, 0.5 µM [8] [%] | IC50 [9] [nM] | Papp [10] [×10⁻⁶ cm/s] | Papp [11] [×10⁻⁶ cm/s] | IC50 [13] [nM] | Structure (SMILES) | Ratio IC50 [12]
4 | 10 | 100 to 210 | 3500 | 430 | 130 | 0.5 | 14 | 91 | 15 | 36.5 | 36.8 |  | CS(=O)(=O)C(C(=O)NCCS(N)(=O)=O)c1nc2ccc(-c3ccccc3)cc2s1 (configuration not stated) | 
5 | 7700 |  |  |  |  |  |  |  | 52 |  |  |  | CS(=O)(=O)C(C(=O)NCCCS(N)(=O)=O)c1nc2ccc(-c3ccccc3)cc2s1 (configuration not stated) | 
6 | 10 | 320 | 36 | 8 | 5 | 2.6 | 0.16 | 100 | 280 | 1.2 | 1.3 |  | CS(=O)(=O)C(C(=O)NCCS(N)(=O)=O)c1nc2ccc(-c3ccc(C(=O)N4CCOCC4)cc3)cc2s1 (configuration not stated) | 
